Rows were chosen to be rich in hits. Some 1.8% of all compounds tested hit in one or more screens of this group.
CHRM4 agonist: agonists of human muscarinic M4 receptor (CHRM4); P08173; CHO-K1 hM4/Gqi5, Fluo-8 calcium fluorescence; vehicle 0%, full acetylcholine response 100%; activation, % at 3 µM; 360,000 compounds, 0.14% hits;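 active = activation above the run mean over all test wells plus 3 SD, cut at about 32% in these data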;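 also: peak over basal fluorescence ratio per well then scaled between controls; 0% = DMSO wells and 100% = acetylcholine at EC100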
Target sequence (P08173 whole entry, looked up): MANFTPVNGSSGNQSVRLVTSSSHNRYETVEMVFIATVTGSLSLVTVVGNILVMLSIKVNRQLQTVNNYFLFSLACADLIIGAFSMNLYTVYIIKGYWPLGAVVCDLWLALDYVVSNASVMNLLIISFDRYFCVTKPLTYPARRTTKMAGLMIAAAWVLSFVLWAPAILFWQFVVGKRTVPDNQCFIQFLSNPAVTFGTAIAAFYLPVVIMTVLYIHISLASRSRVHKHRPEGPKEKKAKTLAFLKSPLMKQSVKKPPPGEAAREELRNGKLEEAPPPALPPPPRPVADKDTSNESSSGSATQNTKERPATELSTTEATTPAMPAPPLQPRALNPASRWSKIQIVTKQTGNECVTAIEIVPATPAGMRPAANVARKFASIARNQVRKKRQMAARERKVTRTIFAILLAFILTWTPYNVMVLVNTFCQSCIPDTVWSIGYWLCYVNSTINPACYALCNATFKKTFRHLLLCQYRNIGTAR
M5 antag: CHRM5 antagonism in calcium assay; AID 624040; P08912; 360,000 compounds, 0.59% hits; inhibition, % at 3 µM; CHO-hM5 cells, Fluo-8 calcium fluorescence, ACh EC80;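 active = inhibition above a per-plate cutoff, the mean of that plate's test compounds plus 3 SD, cut at about 27% in these data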;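 also: 0% = acetylcholine EC80 with DMSO and 100% = DMSO without agonist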
M4 antag: blocks acetylcholine activation of human M4 receptor; P08173; CHO-hM4 cells, ACh EC80, Fluo-8 calcium fluorescence; inhibition, % at 3 µM; 360,000 compounds, 0.73% hits;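 active = inhibition above its plate's cutoff, the mean inhibition of sample wells plus 3 SD, cut at about 27% in these data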;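 also: 0% = acetylcholine EC80 with DMSO and 100% = DMSO without agonist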
M5 PAM: potentiates acetylcholine response at human M5 receptor; P08912; CHO-K1 hM5, Fluo-8 calcium, ACh EC20 PAM; 0% = ACh EC20, 100% = ACh EC100; activation, % at 3 µM; 360,000 compounds, 0.3% hits;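 active = activation above the run cutoff, the mean activation of all test compounds plus 3 SD, cut at about 18% in these data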
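Test system: CHO-K1 hM5 cells / Doses: single-point, 3 µM nominal / Times: Post-acetylcholine fluorescence recording 140 s / Technique: Fluo-8 calcium fluorescence / Measure: Max/basal fluorescence ratio as % of EC20–EC100 ACh window / Benchmarks: low control EC20 acetylcholine (0%), high control EC100 acetylcholine (100%) / Replicates: one well per compound, no replicates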
M5 ag: CHRM5 agonism in calcium assay; P08912; CHO-K1 hM5 cells, Fluo-8 calcium fluorescence; 0% DMSO wells, 100% maximal acetylcholine response; activation, % at 3 µM; 360,000 compounds, 0.19% hits; AID 624037;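 active = activation above the run's mean over test compounds plus 3 SD, cut at about 23% in these data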;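 also: signal is peak over basal fluorescence ratio across the kinetic read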
CHRM4 PAM: potentiates acetylcholine response at human M4 receptor | P08173 | CHO-K1 hM4/Gqi5, Fluo-8 calcium fluorescence, ACh EC20; 0% = ACh EC20, 100% = maximal ACh | activation, % at 3 µM | 360,000 compounds, 0.4% hits | AID 624126;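 active = activation above its plate's cutoff, the mean activation of sample wells plus 3 SD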
Numbers without * were called inactive.

SMILES	CHRM4 agonist	M5 antag	M4 antag	M5 PAM	M5 ag	CHRM4 PAM
CC1(C)CC(C(CCN(Cc2ccccc2)C(=O)c2ccco2)c2ccc(F)cc2)CCO1 (centres undefined)	8	17	27*	-19	-3	-18
CC(C)(C)c1ccc(/C=N/NC(=S)NCc2ccccc2)cc1	2	4	-9	-1	1	25*
CCN(CCn1cccn1)C(=O)CCc1nnc(-c2ccc3c(c2)OCO3)o1	0	-6	0	22*	0	9
COc1ccc(Nc2nc(OC)nc(OC)n2)cc1	1	5	2	-2	-1	0
C=CCOc1ccc(C(=O)c2ccccc2)c(OCC(=O)NC2(C#N)CCCC2)c1	6	7	-24	-2	-5	-11
Cc1ccc(S(=O)c2ccc([N+](=O)[O-])c3nonc23)cc1 (centres undefined)	9	24	15	-3	40*	0
Cc1ccc(C)c(C(=O)CSc2n[nH]c(C(C)C)n2)c1	1	-4	-20	34*	-2	2
CN(C)c1ccc(/C=C/c2nc3ccccc3c(=O)n2-c2ccc(C(=O)O)cc2)cc1	55*	10	16	-10	26*	-18
COc1ccc(CC(NC(C)=O)C(=O)N2CCN(C(=O)N(C(C)C)C(C)C)CC2)cc1 (centres undefined)	2	-7	29*	12	1	3
COc1ccccc1NC(=O)Nc1nc(CC(=O)Nc2ccc(N(C)C)cc2)cs1	10	5	-1	-12	3	-2
O=C(O)C1OCC2(CO1)COC(C(=O)O)OC2 (centres undefined)	0	-2	0	9	2	4
O=C1CC(=C(c2ccccc2)c2ccccc2)C(=O)N1CCCN1CCN(c2cccc(Cl)c2)CC1	-1	3	28*	-22	-8	-22
CC1CN(C(=O)c2cccc(S(=O)(=O)N3CCN(c4ccccc4)CC3)c2)CC(C)O1 (centres undefined)	5	2	1	-7	3	3
CC(c1ccccc1)N1C(=O)c2ccc(C(=O)NCc3cccnc3)cc2C1=O (centres undefined)	7	6	-1	-3	0	-7
S=C1NCN(Cc2ccco2)CN1	2	-5	4	23*	5	6
CCOC(=O)Cc1csc(NC(=O)COc2ccc(N(C)S(=O)(=O)c3ccc(C)cc3)cc2)n1	12	8	4	-48	-4	-11
COc1ccc(C2C(C(=O)N3CCN(C)CC3)c3ccccc3C(=O)N2C2CCCCC2)cc1 (centres undefined)	2	-8	-9	22*	-11	22*
CC(=O)Nc1ccc(Sc2ncccc2C(=O)Nc2ccc(F)cc2)cn1	94*	15	26	-14	50*	-26
O=C(O)c1cccc(N2C(=O)CSC2c2c(F)cccc2Cl)c1 (centres undefined)	0	-1	6	6	1	-1
COc1ccc(C(=O)/C(=C\c2ccco2)N2C=CC=CC2=C(C#N)C#N)cc1	4	3	18	-9	-7	-9
COc1ccc(Nc2c(C3CC3)nc3nc(C)cc(C)n23)cc1	-2	-3	-12	4	3	28*
CCOC(=O)CCN(C(=O)Nc1ccccc1)C1CCCCC1	4	17	4	-8	0	-3
C/C(=N\Nc1c(F)c(F)c(Br)c(F)c1F)c1ccncc1	1	5	-18	3	-11	15*
Cc1ccc(Nc2nc(-c3c(C)nc4ccccn34)cs2)cc1	10	19	27*	-20	-6	-31
O=C(NCCCCCCCN1CCCCCCC1)C(C1CCCCC1)C1CCCCC1	3	3	75*	-44	-12	-11
Cc1cc(/C=C(\C#N)C(=O)NCc2ccccc2)c(C)[nH]1	0	-4	-4	2	0	0

Screens deposited in PubChem by The Scripps Research Institute Molecular Screening Center.
